Values after ≈ are worked out from the molar mass of the structure shown. Active and inactive are the calls of the source. No cut-off for these calls is given here.
Experiments:
Pseudomonas aeruginosa [1] = test: Bacteriostatic activity against Pseudomonas aeruginosa PA01 assessed as inhibition of bacterial growth by microtiter broth dilution method; type: functional, organism-based
Staphylococcus aureus [2] = test: Antibiotic activity against methicillin-resistant Staphylococcus aureus MN8-USA200 assessed as inhibition of bacterial growth incubated for 16 hrs by microtiter broth dilution method; type: functional
How it was run: (§1)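 Microtiter broth dilution assay in liquid medium, run alongside MBC determination, against a Gram-positive panel; the MIC was read as growth inhibition.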

Enterococcus faecalis [3] = test: Antibiotic activity against vancomycin resistant Enterococcus faecalis NJ3 assessed as inhibition of bacterial growth incubated for 16 hrs by microtiter broth dilution method; type: functional; how it was run: as §1
Staphylococcus aureus [4] = test: Antibiotic activity against methicillin-resistant Staphylococcus aureus MW2-USA400 assessed as inhibition of bacterial growth incubated for 16 hrs by microtiter broth dilution method; type: functional; how it was run: as §1
Enterococcus faecalis [5] = test: Bacteriostatic activity against vancomycin resistant Enterococcus faecalis NJ3 assessed as inhibition of bacterial growth by microtiter broth dilution method; type: functional, organism-based
Staphylococcus aureus [6] = test: Bacteriostatic activity against methicillin-resistant Staphylococcus aureus MN8-USA200 assessed as inhibition of bacterial growth by microtiter broth dilution method; type: functional, organism-based
Staphylococcus aureus [7] = test: Bacteriostatic activity against methicillin-resistant Staphylococcus aureus MW2-USA400 assessed as inhibition of bacterial growth by microtiter broth dilution method; type: functional, organism-based
Pseudomonas aeruginosa [8] = test: Antibiotic activity against Pseudomonas aeruginosa PA01 assessed as inhibition of bacterial growth incubated for 16 hrs by microtiter broth dilution method; type: functional
Staphylococcus aureus [9] = test: Bacteriostatic activity against methicillin-resistant Staphylococcus aureus IA116-USA100 assessed as inhibition of bacterial growth by microtiter broth dilution method; type: functional, organism-based
Staphylococcus aureus [10] = test: Antibiotic activity against methicillin-resistant Staphylococcus aureus IA116-USA100 assessed as inhibition of bacterial growth incubated for 16 hrs by microtiter broth dilution method; type: functional; how it was run: as §1
Staphylococcus aureus [11] = test: Antibiotic activity against methicillin-resistant Staphylococcus aureus LAC-Fitz-USA300 assessed as inhibition of bacterial growth incubated for 16 hrs by microtiter broth dilution method; type: functional; how it was run: as §1
Staphylococcus aureus [12] = test: Bacteriostatic activity against methicillin-resistant Staphylococcus aureus LAC-Fitz-USA300 assessed as inhibition of bacterial growth by microtiter broth dilution method; type: functional, organism-based
Staphylococcus aureus [13] = test: Inhibition of ClpX/ClpP activity in methicillin-resistant Staphylococcus aureus USA300 assessed as increase in urease activation incubated of overnight by phenol red dye based microplate reader analysis
How it was run: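 Cell-based ClpXP readout in MRSA USA300 grown in Christensen's urea medium with phenol red indicator. ClpXP inhibition raises urease activity, which hydrolyses urea and releases ammonia, and the rising pH turns the medium from yellow to red. Minimum effective concentration (MEC) was taken as the lowest level that raised urease activity above background.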

[14] = Cytotoxicity against human A549 cells assessed as number of viable cells at 100 uM incubated for 24 hrs by calcein-AM and ethidium homodimer-1 staining based flow cytometry; type: toxicity, cell-based; conditions: read-out: Activity
How it was run: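 A549 human lung epithelial carcinoma cells were incubated with compound at up to 100 μM and stained with calcein-AM and ethidium homodimer-1. Viable and dead fractions were determined by confocal microscopy and flow cytometry, against a vehicle control.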

[15] = Inhibition of C-terminal His tagged Bacillus subtilis ClpY/ClpQ expressed in Escherichia coli BL21 (DE3) using Cbz-Gly-Gly-Leu-AMC as peptide substrate by Cheng-prusoff equation analysis
How it was run: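 Recombinant purified B. subtilis ClpYQ was used for inhibition kinetics. Peptide hydrolysis of the fluorogenic substrate Cbz-GGL-AMC at 100 μM was followed over a range of compound concentrations to give a dose-response curve.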

Staphylococcus aureus [16] = test: Antibiotic activity against methicillin-resistant Staphylococcus aureus USA300 assessed as inhibition of bacterial growth incubated for 16 hrs in presence of BSA by microtiter broth dilution method; type: functional
How it was run: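 MIC by microtiter broth dilution against MRSA USA300, with bovine serum albumin added to the medium to assess the effect of protein binding.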

[17] = Toxicity in sheep RBC assessed as induction of hemolysis at 200 uM and measured after 1 hr relative to control; type: cell-based, Ovis aries, Erythrocyte; conditions: sheep red blood cells, read-out: Activity
How it was run: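 Hemolytic activity was measured as percent lysis of sheep erythrocytes, with compound tested up to 200 μM.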

Escherichia coli = test: Antibiotic activity against Escherichia coli with delta.tolC mutation assessed as inhibition of bacterial growth by microtiter broth dilution method; type: functional, organism-based

SMILES	Activity (Pseudomonas aeruginosa [1])	MIC (Staphylococcus aureus [2])	MIC (Enterococcus faecalis [3])	MIC (Staphylococcus aureus [4])	Activity (Enterococcus faecalis [5])	Activity (Staphylococcus aureus [6])	Activity (Staphylococcus aureus [7])	MIC (Pseudomonas aeruginosa [8])	Activity (Staphylococcus aureus [9])	MIC (Staphylococcus aureus [10])	MIC (Staphylococcus aureus [11])	Activity (Staphylococcus aureus [12])	MEC (Staphylococcus aureus [13])	viability at 24 h, 100 µM [14]	Ki [15]	MIC (Staphylococcus aureus [16])	hemolysis at 1 h, 200 µM [17]	Activity (Escherichia coli)
CCCCCCCCCCCCN1C(=O)C(Cl)=C(Cl)C12Oc1c(cc(Cl)c(O)c1CCCCCC)C2=O (stereo unspecified)	Active	16 µg/mL (≈ 27.9 µM)	8 µg/mL (≈ 14 µM)	8 µg/mL (≈ 14 µM)	Active	Active	Active	> 32 µg/mL	Active	8 µg/mL (≈ 14 µM)	16 µg/mL (≈ 27.9 µM)	Active						
Cc1c(O)c(Cl)cc2c1OC1(C2=O)C(Cl)=C(Cl)C(=O)N1Cc1ccccc1 (stereo unspecified)	Active	> 32 µg/mL	> 32 µg/mL	32 µg/mL (≈ 75.4 µM)	Active	Active	Active	> 32 µg/mL	Active	> 32 µg/mL	32 µg/mL (≈ 75.4 µM)	Active						
CCCCCCc1c(O)c(Cl)cc2c1OC1(C2=O)C(Cl)=C(Cl)C(=O)N1CCCCCC (stereo unspecified)	Active	1 µg/mL (≈ 2.05 µM)	2 µg/mL (≈ 4.09 µM)	1 µg/mL (≈ 2.05 µM)	Active	Active	Active	> 32 µg/mL	Active	1 µg/mL (≈ 2.05 µM)	1 µg/mL (≈ 2.05 µM)	Active	0.067 µg/mL	> 95%	1300 nM	32 µg/mL	< 5%	
C=CCN1C(=O)C(Cl)=C(Cl)C12Oc1c(cc(Cl)c(O)c1CCCCCC)C2=O (stereo unspecified)	Active	4 µg/mL (≈ 8.99 µM)	8 µg/mL (≈ 18 µM)	4 µg/mL (≈ 8.99 µM)	Active	Active	Active	> 32 µg/mL	Active	4 µg/mL (≈ 8.99 µM)	4 µg/mL (≈ 8.99 µM)	Active						
Cc1c(O)c(Cl)cc2c1OC1(C2=O)C(Cl)=C(Cl)C(=O)N1Cc1ccc(C(F)(F)F)cc1 (stereo unspecified)	Active	16 µg/mL (≈ 32.5 µM)	32 µg/mL (≈ 65 µM)	16 µg/mL (≈ 32.5 µM)	Active	Active	Active	> 32 µg/mL	Active	16 µg/mL (≈ 32.5 µM)	16 µg/mL (≈ 32.5 µM)	Active						
CCCCCCc1c(O)c(Cl)cc2c1OC1(C2=O)C(Cl)=C(Cl)C(=O)N1C (stereo unspecified)	Active	4 µg/mL (≈ 9.55 µM)	8 µg/mL (≈ 19.1 µM)	4 µg/mL (≈ 9.55 µM)	Active	Active	Active	> 32 µg/mL	Active	4 µg/mL (≈ 9.55 µM)	4 µg/mL (≈ 9.55 µM)	Active	1 µg/mL	> 95%	3200 nM	> 32 µg/mL	< 15%	Active
CCCCCCN1C(=O)C(Cl)=C(Cl)C12Oc1c(cc(Cl)c(O)c1C)C2=O (stereo unspecified)	Active	4 µg/mL (≈ 9.55 µM)	8 µg/mL (≈ 19.1 µM)	8 µg/mL (≈ 19.1 µM)	Active	Active	Active	> 32 µg/mL	Active	4 µg/mL (≈ 9.55 µM)	4 µg/mL (≈ 9.55 µM)	Active						
CCCCCCCCCCCCN1C(=O)C(Cl)=C(Cl)C12Oc1c(cc(Cl)c(O)c1C)C2=O (stereo unspecified)	Active	2 µg/mL (≈ 3.98 µM)	0.5 µg/mL (≈ 0.994 µM)	2 µg/mL (≈ 3.98 µM)	Active	Active	Active	> 32 µg/mL	Active	2 µg/mL (≈ 3.98 µM)	1 µg/mL (≈ 1.99 µM)	Active	0.5 µg/mL		1000 nM			
CCCCCCc1c(O)c(Cl)cc2c1OC1(C2=O)C(Cl)=C(Cl)C(=O)N1CCc1ccccc1 (stereo unspecified)	Active	0.5 µg/mL (≈ 0.983 µM)	1 µg/mL (≈ 1.97 µM)	0.5 µg/mL (≈ 0.983 µM)	Active	Active	Active	> 32 µg/mL	Active	1 µg/mL (≈ 1.97 µM)	0.5 µg/mL (≈ 0.983 µM)	Active	0.25 µg/mL	> 95%	410 nM		< 5%	
C=CCN1C(=O)C(Cl)=C(Cl)C12Oc1c(cc(Cl)c(O)c1C)C2=O (stereo unspecified)	Active	> 32 µg/mL	> 32 µg/mL	> 32 µg/mL	Active	Active	Active	> 32 µg/mL	Active	> 32 µg/mL	> 32 µg/mL	Active						
CCCCCCc1c(O)c(Cl)cc2c1OC1(C2=O)C(Cl)=C(Cl)C(=O)N1Cc1ccc(C)cc1 (stereo unspecified)	Active	0.5 µg/mL (≈ 0.983 µM)	1 µg/mL (≈ 1.97 µM)	0.5 µg/mL (≈ 0.983 µM)	Active	Active	Active	> 32 µg/mL	Active	1 µg/mL (≈ 1.97 µM)	0.5 µg/mL (≈ 0.983 µM)	Active	0.25 µg/mL		150 nM			
CCCCCCc1c(O)c(Cl)cc2c1OC1(C2=O)C(Cl)=C(Cl)C(=O)N1Cc1ccccc1 (stereo unspecified)	Active	1 µg/mL (≈ 2.02 µM)	2 µg/mL (≈ 4.04 µM)	2 µg/mL (≈ 4.04 µM)	Active	Active	Active	> 32 µg/mL	Active	1 µg/mL (≈ 2.02 µM)	1 µg/mL (≈ 2.02 µM)	Active	0.25 µg/mL		580 nM			
CCCCCCc1c(O)c(Cl)cc2c1OC1(C2=O)C(Cl)=C(Cl)C(=O)N1Cc1ccc(C(F)(F)F)cc1 (stereo unspecified)	Active	2 µg/mL (≈ 3.55 µM)	2 µg/mL (≈ 3.55 µM)	2 µg/mL (≈ 3.55 µM)	Active	Active	Active	> 32 µg/mL	Active	2 µg/mL (≈ 3.55 µM)	2 µg/mL (≈ 3.55 µM)	Active	1 µg/mL		570 nM			
Cc1c(O)c(Cl)cc2c1OC1(C2=O)C(Cl)=C(Cl)C(=O)N1C (stereo unspecified)	Active	> 32 µg/mL	> 32 µg/mL	> 32 µg/mL	Active	Active	Active	> 32 µg/mL	Active	> 32 µg/mL	> 32 µg/mL	Active						
